# Non-standard residues stand in square brackets, D forms with d. No end group written: not given here.
# Legend:
# S. aureus ClpX = S. aureus ClpX (Staphylococcus aureus, UniProt Q2FXQ7); assay: Isothermal titration calorimetry; type: binding; conditions: 25 °C, ~30 μM His-ClpX, ~300 μM ligand
# S. aureus SH1000 [1] = assay: MIC assay; type: cell-based, Staphylococcus aureus
# S. aureus SH1000 [2] = assay: Mutant isolation by direct plating; type: cell-based, Staphylococcus aureus; conditions: 8× MIC, ~1 × 10^7 cells per ml, LB, 30 °C, overnight
# HeLa cells = assay: Human cell toxicity assay; type: cell-based; conditions: MTT, 48 h, 32 and 3.2 µg ml−1, duplicate wells; three biologically independent replicates
# In short: (§1)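 Cells grown in DMEM with 10% FBS, penicillin–streptomycin, glutamine and nonessential amino acids, and seeded in exponential phase at 5,000 per well, 37 °C, 5% CO2. Compound added from a DMSO stock in phenol red-free DMEM (final DMSO 0.5% or 0.05%). Vehicle sets 100% viability; camptothecin 40 µg ml−1 sets 0%. MTT added for 4 h, solubilized overnight, A570 read, normalized to percentage survival.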
# HEK239 cells = assay: Human cell toxicity assay; type: cell-based; conditions: MTT, 48 h, 32 and 3.2 µg ml−1, duplicate wells; three biologically independent replicates
# In short: as §1
# S. aureus ClpX, sequence (Q2FXQ7 whole entry): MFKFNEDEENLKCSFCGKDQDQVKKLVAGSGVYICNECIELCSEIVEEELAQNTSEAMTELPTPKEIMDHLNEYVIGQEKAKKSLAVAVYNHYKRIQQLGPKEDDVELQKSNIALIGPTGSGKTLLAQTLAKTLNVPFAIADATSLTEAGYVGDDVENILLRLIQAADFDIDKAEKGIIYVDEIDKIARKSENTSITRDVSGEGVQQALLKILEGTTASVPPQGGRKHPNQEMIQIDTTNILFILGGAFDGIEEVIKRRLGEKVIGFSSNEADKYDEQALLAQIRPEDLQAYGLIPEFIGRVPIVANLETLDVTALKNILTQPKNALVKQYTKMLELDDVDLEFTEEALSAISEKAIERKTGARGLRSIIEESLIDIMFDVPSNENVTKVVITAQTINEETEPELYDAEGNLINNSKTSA
substance,measurement,setting,value
"[dT]PFYL (also: lariat or depsi (positions not given here)) [synBNP 27, trigintamicin]",binding to ClpX by ITC (in words),S. aureus ClpX,bound ClpX
same,antibiotic activity after shifting the assay conditions to 37 °C (in words),"S. aureus SH1000 [1]; S. aureus, 37 °C instead of 30 °C",abolished
same,antibiotic activity against S. aureus (in words),"S. aureus SH1000 [1]; resolved trigintamicin isomers after resynthesis, 30 °C",showing antibiotic activity
same,resistant mutants by direct plating,S. aureus SH1000 [2],generated resistant mutants
same,human cell toxicity (in words),HeLa cells,human cell cytotoxicity
same,human cell toxicity (in words),HEK239 cells,human cell cytotoxicity

# Source: publication PMC12818350 (Nature Biotechnology, 2025)
